This passage reports IC50 and Toxicity results from ChEMBL document CHEMBL1124232, “Synthesis and biological activities of 4-O-(difluoromethyl)-5-substituted-uracil nucleoside analogues” (J Med Chem, 1988).

One data set relates to Human betaherpesvirus 5. As to the kind of experiment: Ability to reduce plaque formation of human cytomegalovirus (HCMV) by 50% in human embryonic lung fibroblast (HELF) cell cultures. The format is functional. The settings on record: Human betaherpesvirus 5, HELF; read-out: ID50 (the source's name). An outline of the steps:
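Plaque reduction in HELF cells with laboratory HCMV strain Davis, plaques scored 8–12 days post-infection. ID50 is the concentration cutting plaque formation by 50%.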

A further data set deals with Human alphaherpesvirus 2. The data set can be described thus: Ability to reduce plaque formation of herpes simplex virus type 2 (HSV-2) by 50% in human embryonic lung fibroblast (HELF) cell cultures. In kind it is functional. Particulars: Human alphaherpesvirus 2, HELF; read-out: ID50 (the source's name). An outline of the steps: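 Clinical isolate HSV-2 strain 74 adsorbed 1 h at 37 °C onto confluent HELF monolayers, aiming at 50–100 plaques per bottle. Compound added in methocel (0.5% w/v) overlay containing 10% FCS; 2 days at 37 °C. Plaques visualised with neutral red. ID50 in µmol/L determined graphically as the concentration halving plaque counts.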

The nature of data set [1]: Minimum concentration not causing a microscopically detectable cytotoxic alteration of normal human embryonic lung fibroblast (HELF) morphology. An outline of the steps: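 Semiconfluent HELF monolayers, 24 h post-seeding, exposed 3 days at 37 °C to compound up to 1 mmol/L. Microscopic comparison with untreated controls; toxicity signs were cell detachment, monolayer destruction, or cells remaining semiconfluent. Value is the lowest concentration showing no detectable morphological alteration.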

Data set [2] deals with Human alphaherpesvirus 1. As to the kind of experiment: Ability to reduce plaque formation of herpes simplex virus type 1 (HSV-1) by 50% in human embryonic lung fibroblast (HELF) cell cultures. The format is functional. The settings on record: Human alphaherpesvirus 1, HELF; read-out: ID50 (the source's name). An outline of the steps:
(§1)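 HELF confluent monolayers infected 1 h at 37 °C (about 50–100 plaques per bottle) with HSV-1 clinical isolate strain 77 or TK-deficient HSV-1 B 2006. Then 0.5% w/v methocel overlay with 10% fetal calf serum plus compound, 3 days at 37 °C. Neutral red staining; ID50 in µmol/L read graphically as 50% plaque-number reduction.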

The test system of a further data set is Human alphaherpesvirus 3. The data set can be described thus: Ability to reduce plaque formation of varicella zoster virus (VZV) by 50% in human embryonic lung fibroblast (HELF) cell cultures. The format is functional. Particulars: Human alphaherpesvirus 3, HELF; read-out: ID50 (the source's name). The gist of the method:
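Fresh clinical VZV isolate, strain 3/S.H., in HELF cells. Plaques counted 5–6 days post-infection. ID50 is the concentration reducing plaque formation by 50%.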

Data set [3] relates to Human alphaherpesvirus 1. As to the kind of experiment: Ability to reduce plaque formation of TK deficient herpes simplex virus type 1(HSV-1) by 50% in human embryonic lung fibroblast (HELF) cell cultures. In kind it is functional. Particulars: Human alphaherpesvirus 1, HELF; read-out: ID50 (the source's name). The gist of the method: as §1
Data set [4] in a line: Inhibitory dose for HELF cell proliferation during 3-day treatment period. The format is functional. Particulars: Homo sapiens, 72 h, read-out: ID50 (the source's name).

pIC50: −log10 of the molar value.

Turning to `Cc1cn([C@@H]2O[C@H](CO)[C@@H](O)[C@@H]2O)c(=O)[nH]c1=O`, the pIC50 in the data set on Human betaherpesvirus 5 was below 3.30; in the data set on Human alphaherpesvirus 2, 5.78; with Human alphaherpesvirus 1 [2], 6.19; with Human alphaherpesvirus 3, 6.28; in the data set with Human alphaherpesvirus 1 [3], below 3.30. Further, the Toxicity in data set [1] is above 1000 µM.

On to `O=c1nc(OC(F)F)c(F)cn1[C@@H]1O[C@H](CO)[C@@H](O)[C@H]1O`, for which the pIC50 is below 3.30 with Human alphaherpesvirus 2 and 3.30 in the data set on Human alphaherpesvirus 1 [2]. This molecule registered a Toxicity in data set [1] above 500 µM.

On to `O=c1nc(OC(F)F)ccn1[C@@H]1O[C@H](CO)[C@@H](O)[C@H]1O`, for which the pIC50 in the data set with Human alphaherpesvirus 2 and in the data set with Human alphaherpesvirus 1 [2] was below 3.00 each time. Moreover, the Toxicity in data set [1] is above 1000 µM.

As for `O=c1nc(OC(F)F)c(I)cn1[C@@H]1O[C@H](CO)[C@@H](O)[C@@H]1O`, the pIC50 in the data set on Human alphaherpesvirus 2 was 4.09; with Human alphaherpesvirus 1 [2], 4.54. The Toxicity in data set [1] was above 1000 µM.

On to `O=c1nc(OC(F)F)c(Br)cn1[C@@H]1O[C@H](CO)[C@@H](O)[C@H]1O`, for which the pIC50 in the data set on Human alphaherpesvirus 2 and in the data set on Human alphaherpesvirus 1 [2] was below 3.60 throughout. The same molecule displayed a Toxicity in data set [1] above 250 µM.

Regarding `O=c1nc(OC(F)F)ccn1[C@@H]1O[C@H](CO)[C@@H](O)[C@@H]1O`, the pIC50 in the data set with Human alphaherpesvirus 2 is below 3.00; in the data set with Human alphaherpesvirus 1 [2], 3.37. Further, the Toxicity in data set [1] is above 1000 µM.

Take `O=c1nc(OC(F)F)c(I)cn1[C@@H]1O[C@H](CO)[C@@H](O)[C@H]1O`: the pIC50 in the data set with Human alphaherpesvirus 2 and in the data set on Human alphaherpesvirus 1 [2] was below 3.30 in each case. Moreover, the Toxicity in data set [1] was above 500 µM.

As to `O=c1nc(OC(F)F)c(Br)cn1[C@@H]1O[C@H](CO)[C@@H](O)[C@@H]1O`, the pIC50 is 4.75 in the data set with Human alphaherpesvirus 2 and 5.44 in the data set on Human alphaherpesvirus 1 [2]. The molecule further yielded a Toxicity in data set [1] above 1000 µM.

As to `O=c1nc(OC(F)F)c(F)cn1[C@@H]1O[C@H](CO)[C@@H](O)[C@@H]1O`, the pIC50 was 3.52 with Human alphaherpesvirus 2 and 3.96 in the data set on Human alphaherpesvirus 1 [2]. This molecule displayed a Toxicity in data set [1] above 500 µM.

On to `O=c1[nH]c(=O)n([C@@H]2O[C@H](CO)[C@@H](O)[C@@H]2O)cc1Br`, for which the pIC50 was 5.10 with Human alphaherpesvirus 2 and 5.87 with Human alphaherpesvirus 1 [2]. The molecule further displayed a Toxicity in data set [1] above 1000 µM.

`Cc1cn([C@H]2C[C@H](O)[C@@H](CO)O2)c(=O)nc1OC(F)F`: the pIC50 with Human alphaherpesvirus 2 and with Human alphaherpesvirus 1 [2] was below 3.00 in each case. The molecule further returned a Toxicity in data set [1] above 1000 µM.

On to `O=c1nc(OC(F)F)c(Br)cn1[C@H]1C[C@H](O)[C@@H](CO)O1`, for which the pIC50 with Human alphaherpesvirus 2 is below 3.30; in the data set on Human alphaherpesvirus 1 [2], 3.89. In addition, the Toxicity in data set [1] is above 500 µM.

As to `CCc1cn([C@H]2C[C@H](O)[C@@H](CO)O2)c(=O)nc1OC(F)F`, the pIC50 in the data set with Human alphaherpesvirus 2 and in the data set on Human alphaherpesvirus 1 [2] was below 3.00 each time. Moreover, in data set [1], the Toxicity is above 1000 µM.

Take `O=c1[nH]c(=O)n([C@@H]2O[C@H](CO)[C@@H](O)[C@H]2O)cc1/C=C/Br`: the pIC50 was 4.31 in the data set on Human alphaherpesvirus 2, 6.94 in the data set on Human alphaherpesvirus 1 [2] and below 3.00 in data set [4].

Consider `O=c1nc(OC(F)F)c(/C=C/Br)cn1C1O[C@H](CO)[C@@H](O)[C@@H]1O` (some centres not stated), for which the pIC50 in the data set with Human alphaherpesvirus 2 was below 3.30; in the data set on Human alphaherpesvirus 1 [2] it was 5.96. In data set [1], this molecule registered a Toxicity above 500 µM.

Consider `O=c1[nH]c(=O)n(C2O[C@H](CO)[C@@H](O)[C@@H]2O)cc1I` (some centres not stated), for which the results for the pIC50 in the data set with Human alphaherpesvirus 2 and with Human alphaherpesvirus 1 [2] were 4.15 and 4.29, respectively. The same molecule gave a Toxicity in data set [1] above 500 µM.

Take `Cc1cn(C2O[C@H](CO)[C@@H](O)[C@@H]2O)c(=O)nc1OC(F)F` (some centres not stated): the pIC50 with Human betaherpesvirus 5 was below 3.30; in the data set on Human alphaherpesvirus 2, 5.52; with Human alphaherpesvirus 1 [2] it was 6.10; in the data set with Human alphaherpesvirus 3, 6.00; in the data set with Human alphaherpesvirus 1 [3], below 3.30. In data set [1], the Toxicity was above 1000 µM.

Turning to `CCc1cn(C2O[C@H](CO)[C@@H](O)[C@@H]2O)c(=O)nc1OC(F)F` (some centres not stated), the pIC50 in the data set on Human alphaherpesvirus 2 is 3.68; in the data set with Human alphaherpesvirus 1 [2] it was 4.57. The molecule also gave a Toxicity in data set [1] above 500 µM.

Take `Nc1nc2c(ncn2COCCO)c(=O)[nH]1` [ACYCLOVIR]: the values for the pIC50 (in the data set on Human alphaherpesvirus 2; in the data set on Human alphaherpesvirus 1 [2]; in data set [4]) were 5.80, 6.32 and 3.44, respectively.

`O=c1[nH]c(=O)n([C@H]2C[C@H](O)[C@@H](CO)O2)cc1/C=C/Br` [BRIVUDINE]: the pIC50 was 4.57 in the data set on Human alphaherpesvirus 2, 7.30 in the data set with Human alphaherpesvirus 1 [2] and 3.77 in data set [4].

Regarding `O=c1[nH]c(=O)n([C@H]2C[C@H](O)[C@@H](CO)O2)cc1Br` [BROXURIDINE], the values for the pIC50 in the data set with Human alphaherpesvirus 2 and in the data set on Human alphaherpesvirus 1 [2] were 5.85 and 6.10, respectively. Further, the Toxicity in data set [1] was above 1000 µM.

Turning to `CCc1cn([C@H]2C[C@H](O)[C@@H](CO)O2)c(=O)[nH]c1=O` [EDOXUDINE], the pIC50 was 4.84 with Human alphaherpesvirus 2 and 5.00 with Human alphaherpesvirus 1 [2]. In data set [1], this molecule gave a Toxicity above 1000 µM.
